ChEMBL document CHEMBL1124321, “Design of potent linear alpha-melanotropin 4-10 analogues modified in positions 5 and 10” (J Med Chem, 1989)
Non-standard residues stand in square brackets, D forms with d. Residues, ends and D or L forms follow the SMILES beside them. Nle = CCCC[C@H](N)C(=O)O

Columns and labels:
lizard = assay: In vitro potency in lizard (Anolis carolinensis) skin bioassay relative to alpha-MSH; format: functional
Summary of the method: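 Isolated skins incubated in vitro with peptide across the full log dose-response range. Darkening from melanosome dispersion into melanophore dendrites is read as surface reflectance on a reflectometer and expressed as percent response versus the time-zero value. Each point is a mean ± SE of 6 or more skins. Potency is taken from the dose-response curves relative to α-MSH.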

[1] = tested on: Melanocyte-stimulating hormone receptor (Rana pipiens); assay: In vitro potency in frog (Rana pipiens) skin assay relative to alpha-MSH

Row | SMILES | Activity [1] | Activity (lizard)
1 | CCCC[C@H](NC(C)=O)C(=O)N[C@@H](CCC(=O)O)C(=O)N[C@@H](Cc1c[nH]cn1)C(=O)N[C@H](Cc1ccccc1)C(=O)N[C@@H](CCCN=C(N)N)C(=O)N[C@@H](Cc1c[nH]c2ccccc12)C(=O)N[C@@H](CCCN)C(N)=O | 0.6 | 8
2 | CCCC[C@H](NC(C)=O)C(=O)N[C@@H](CC(=O)O)C(=O)N[C@@H](Cc1c[nH]cn1)C(=O)N[C@H](Cc1ccccc1)C(=O)N[C@@H](CCCN=C(N)N)C(=O)N[C@@H](Cc1c[nH]c2ccccc12)C(=O)N[C@@H](CCN)C(N)=O | 0.9 | 50
3 | CCCC[C@H](NC(=O)[C@H](CO)NC(=O)[C@H](Cc1ccc(O)cc1)NC(=O)[C@H](CO)NC(C)=O)C(=O)N[C@@H](CCC(=O)O)C(=O)N[C@@H](Cc1c[nH]cn1)C(=O)N[C@H](Cc1ccccc1)C(=O)N[C@@H](CCCN=C(N)N)C(=O)N[C@@H](Cc1c[nH]c2ccccc12)C(=O)N[C@@H](CCCCN)C(=O)NCC(=O)N1CCC[C@H]1C(=O)N[C@H](C(N)=O)C(C)C (Ac-SYS[Nle]EH[dF]RWKGPV-NH2) | 6 | 8
4 | CCCC[C@H](NC(C)=O)C(=O)N[C@@H](CC(=O)O)C(=O)N[C@@H](Cc1c[nH]cn1)C(=O)N[C@@H](Cc1ccccc1)C(=O)N[C@@H](CCCN=C(N)N)C(=O)N[C@@H](Cc1c[nH]c2ccccc12)C(=O)N[C@@H](CCCCN)C(N)=O |  | 0.08
5 | CCCC[C@H](NC(C)=O)C(=O)N[C@@H](CC(=O)O)C(=O)N[C@@H](Cc1c[nH]cn1)C(=O)N[C@H](Cc1ccccc1)C(=O)N[C@@H](CCCN=C(N)N)C(=O)N[C@@H](Cc1c[nH]c2ccccc12)C(=O)N[C@@H](CCCCN)C(N)=O |  | 8
6 | CCCC[C@H](NC(C)=O)C(=O)N[C@@H](CC(=O)O)C(=O)N[C@@H](Cc1c[nH]cn1)C(=O)N[C@H](Cc1ccccc1)C(=O)N[C@@H](CCCN=C(N)N)C(=O)N[C@@H](Cc1c[nH]c2ccccc12)C(=O)NCC(N)=O | 0.1 | 8
7 | CCCC[C@H](NC(C)=O)C(=O)N[C@@H](CCC(=O)O)C(=O)N[C@@H](Cc1c[nH]cn1)C(=O)N[C@H](Cc1ccccc1)C(=O)N[C@@H](CCCN=C(N)N)C(=O)N[C@@H](Cc1c[nH]c2ccccc12)C(=O)N[C@@H](CCN)C(N)=O | 0.9 | 10
8 | CCCC[C@H](NC(C)=O)C(=O)N[C@@H](CCC(=O)O)C(=O)N[C@@H](Cc1c[nH]cn1)C(=O)N[C@H](Cc1ccccc1)C(=O)N[C@@H](CCCN=C(N)N)C(=O)N[C@@H](Cc1c[nH]c2ccccc12)C(=O)N[C@@H](CCCCN)C(=O)NCC(=O)N1CCC[C@H]1C(=O)N[C@H](C(N)=O)C(C)C (Ac-[Nle]EH[dF]RWKGPV-NH2) | 0.8 | 8
9 | CCCC[C@H](NC(=O)[C@H](CO)NC(=O)[C@H](Cc1ccc(O)cc1)NC(=O)[C@H](CO)NC(C)=O)C(=O)N[C@@H](CC(=O)O)C(=O)N[C@@H](Cc1c[nH]cn1)C(=O)N[C@H](Cc1ccccc1)C(=O)N[C@@H](CCCN=C(N)N)C(=O)N[C@@H](Cc1c[nH]c2ccccc12)C(=O)N[C@@H](CCCCN)C(=O)NCC(=O)N1CCC[C@H]1C(=O)N[C@H](C(N)=O)C(C)C (Ac-SYS[Nle]DH[dF]RWKGPV-NH2) | 9 | 8
10 | CCCC[C@H](NC(C)=O)C(=O)N[C@@H](CCC(=O)O)C(=O)N[C@@H](Cc1c[nH]cn1)C(=O)N[C@H](Cc1ccccc1)C(=O)N[C@@H](CCCN=C(N)N)C(=O)N[C@@H](Cc1c[nH]c2ccccc12)C(=O)N[C@@H](CCCCN)C(N)=O | 0.2 | 8

More lines, main results first:

Row | Activity [1] | SMILES | Activity (lizard)
11 | 0.2 | CCCC[C@H](NC(C)=O)C(=O)N[C@@H](CC(=O)O)C(=O)N[C@@H](Cc1c[nH]cn1)C(=O)N[C@H](Cc1ccccc1)C(=O)N[C@@H](CCCN=C(N)N)C(=O)N[C@@H](Cc1c[nH]c2ccccc12)C(=O)N[C@@H](CN)C(N)=O | 8
12 | 0.9 | CCCC[C@H](NC(C)=O)C(=O)N[C@@H](CC(=O)O)C(=O)N[C@@H](Cc1c[nH]cn1)C(=O)N[C@H](Cc1ccccc1)C(=O)N[C@@H](CCCN=C(N)N)C(=O)N[C@@H](Cc1c[nH]c2ccccc12)C(=O)N[C@@H](CCCN)C(N)=O | 10
13 | 0.001 | CCCC[C@H](NC(C)=O)C(=O)N[C@@H](CCC(=O)O)C(=O)N[C@@H](Cc1c[nH]cn1)C(=O)N[C@@H](Cc1ccccc1)C(=O)N[C@@H](CCCN=C(N)N)C(=O)N[C@@H](Cc1c[nH]c2ccccc12)C(=O)N[C@@H](CCCCN)C(N)=O | 0.08
14 | 1 | CCCC[C@H](NC(C)=O)C(=O)N[C@@H](CC(=O)O)C(=O)N[C@@H](Cc1c[nH]cn1)C(=O)N[C@H](Cc1ccccc1)C(=O)N[C@@H](CCCN=C(N)N)C(=O)N[C@@H](Cc1c[nH]c2ccccc12)C(=O)N[C@@H](CCCCN)C(=O)NCC(=O)N1CCC[C@H]1C(=O)N[C@H](C(N)=O)C(C)C (Ac-[Nle]DH[dF]RWKGPV-NH2) | 10
